Assay outcomes as filed in PubChem.
An excerpt weighted towards active compounds, which were near 3.8% of everything screened.
Insulin prom inh = TRM-6 insulin promoter activity inhibition | TRM-6 cells (human fetal islet line), insulin promoter-eGFP reporter, imaging; reporter expression induced with tamoxifen | inhibition, % at 2 µM | hit rate 0.9% among 130,000 | AID 1273;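 active = inhibition above the mean plus 3 SD, with well images judged a real hit on visual review, cut at about 60% in these data, passing the limit was not always enough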
NPY Y1 blocker = antagonists of human neuropeptide Y receptor Y1. AID 1040. hit rate 1% among 200,000. HEK293-CNG Y1 cells, membrane potential fluorescence; NPY at EC95, then isoproterenol. inhibition, % at 3.6 µM;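 active = inhibition above the campaign mean inhibition of all tested compounds plus 3 SD, cut at about 20% in these data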;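 also: 0% = DMSO wells given NPY plus isoproterenol and 100% = isoproterenol alone without NPY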
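Test system – HEK293 Y1/CNG channel cell line · Also added – NPY agonist 25 nM, then isoproterenol 1 µM plus Ro 20-1724 25 µM · Compound dosing – one concentration, 3.6 µM, in 0.4% DMSO · Schedule – compound incubation 1 h at room temperature, readout 45 min post-stimulation · Technique – fluorescence, membrane potential probe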
NPY1 pot ag = potentiators or agonists of human neuropeptide Y receptor Y1. P25929. NPY-Y1 expressing cells, potentiator/agonist activation. activation, % at 3.6 µM. hit rate 0.37% among 220,000; in the data active = activation above about 33%, passing the limit was not always enough;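 also: cells stimulated with NPY at EC10 then isoproterenol at EC100; 0% = low agonist plus stimulus and 100% = saturating agonist plus stimulus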
NPY Y2 blocker = antagonists of human neuropeptide Y receptor Y2. NPY-Y2 expressing cells, antagonist mode. inhibition, % at 2.7 µM. hit rate 0.99% among 140,000. AID 793;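 also: 0% = vehicle with agonist challenge and 100% = reference antagonist with challenge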
Target sequence (P49146 whole entry, looked up): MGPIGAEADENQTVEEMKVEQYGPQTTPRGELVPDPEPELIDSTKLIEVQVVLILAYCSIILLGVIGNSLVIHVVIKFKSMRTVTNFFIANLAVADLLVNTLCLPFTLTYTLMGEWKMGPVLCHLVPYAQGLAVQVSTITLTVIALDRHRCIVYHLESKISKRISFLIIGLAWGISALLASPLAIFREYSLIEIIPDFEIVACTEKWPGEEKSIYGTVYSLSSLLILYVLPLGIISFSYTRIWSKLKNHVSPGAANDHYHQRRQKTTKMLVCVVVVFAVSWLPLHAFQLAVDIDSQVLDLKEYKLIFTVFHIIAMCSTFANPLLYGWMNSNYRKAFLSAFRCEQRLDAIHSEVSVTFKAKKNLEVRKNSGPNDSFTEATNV
NPY-Y2 PAM-ag = potentiators or agonists of human neuropeptide Y receptor Y2; P49146; cells expressing NPY-Y2, potentiator/agonist read-out; activation, % at 3.6 µM; hit rate 0.45% among 220,000; in the data active = activation above about 27%;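 also: cells stimulated with NPY near EC25 plus isoproterenol at EC100; 0% = vehicle plus submaximal agonist and 100% = vehicle plus saturating agonist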
RAM network inh = yeast RAM network inhibition; S. cerevisiae dse1pr::URA3 reporter, 5-FOA growth OD615, 2 d; analog-sensitive cbk1-as2 kinase mutant strain; inhibition, % at 50 µM; hit rate 1.8% among 190,000; AID 868;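 active = inhibition above a set limit, 3 SD over mean compound inhibition, cut at about 8.4% in these data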;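 also: 0% = DMSO-only wells with no growth and 100% = 10 µM 1-NA-PP1 full growth; inhibition rescues growth on 5-FOA so higher OD means more RAM inhibition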
NPY-Y1 ant conf = human NPY-Y1 antagonism, confirmation | AID 1254 | HEK293-CNG NPY-Y1, membrane potential fluorescence, cAMP; NPY challenge against isoproterenol-raised cAMP | inhibition, % at 3.6 µM | hit rate 21% among 1,200 | shares compounds with NPY Y1 blocker; in the data active = inhibition above about 20%;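 also: 0% = vehicle with agonist plus stimulus and 100% = stimulus alone without agonist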
NPY-Y2 antag ct = counter-screen for NPY-Y1 antagonists: human NPY-Y2 antagonism; shares compounds with NPY Y1 blocker; HEK293 NPY-Y2 CNG membrane potential fluorescence; cells given NPY, then isoproterenol; inhibition, % at 3.6 µM; hit rate 28% among 1,200; AID 1255;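 also: 0% = DMSO with agonist challenge and 100% = reference antagonist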
* marks the source's active call; other numbers are inactive results; . = no result given; ! = not confirmed by another sample. Rule as the data show it, unless noted: active = inhibition above about 17%; inactive = the rest.

SMILES	Insulin prom inh	NPY Y1 blocker	NPY1 pot ag	NPY Y2 blocker	NPY-Y2 PAM-ag	RAM network inh	NPY-Y1 ant conf	NPY-Y2 antag ct
Cc1ccccc1-c1nc(CN2CCC(C(=O)NCCCN3CC(C)CC(C)C3)CC2)c(C)o1 (stereo not given)	.	23.4*	-77.8	15.3	-21.3	-0.7	15.3	23.7*
O=C(/C=C/c1ccccc1Cl)NC(=S)Nc1ccccc1C(=O)NC1CCCCC1	.	1.8	9.0	3.0	6.6	2.0	.	.
c1ccc(-c2ccccc2OCCCN2CCCC2)cc1	-66.7	16.8	-0.9	6.2	1.3	0.1	.	.
Cc1ccc(N(C(C)C(=O)N2CCOCC2)S(C)(=O)=O)cc1C (stereo not given)	.	0.4	-6.1	.	-5.5	-0.5	.	.
Cc1ccc(NC(=O)Cn2cccc2)cc1	-28.6	11.6	-4.6	.	-4.9	1.0	.	.
Cn1ccnc1C1CCCCN1Cc1nc(-c2ccc3c(c2)OCO3)no1 (stereo not given)	.	42.3*	-21.1	.	-17.7	3.1	26.6*	10.1
Cn1c(Oc2ccccc2NCc2cccc(Br)c2)cc(=O)n(C)c1=O	28.6	25.3*	-11.9	4.9	-9.0	2.7	10.9	5.5
COc1ccc(NC(=O)c2nc(C)n(-c3ccc([N+](=O)[O-])cc3)n2)cc1	.	2.3	11.0	.	7.8	2.4	.	.
CCN(CC)S(=O)(=O)c1ccc(Oc2ccccc2OC)cc1	.	.	7.5	.	9.2	.	.	.
CCC(CC)=NNC(=O)c1ccccc1OCc1ccc(F)cc1	.	21.1*	-66.4	6.3	-34.9	0.9	4.1	6.7
Cc1cc(C)n(C(=O)C2CCCN2S(=O)(=O)c2ccc(Cl)cc2)n1 (stereo not given)	.	24.8*	12.6	-1.0	-10.7	2.2	-0.9	0.7
O=C(c1cn(-c2ccccc2)nc1-c1ccncc1)n1nnc2ccccc21	-68.8	-2.1	-22.0	3.0	0.9	.	.	.
COc1cccc(-c2nn(-c3ccccc3)cc2CN(C)Cc2c(C)nc3ccccn23)c1	-45.0	23.2*	-55.4	.	-17.9	-0.9	12.0	15.9
CC1=CC(C)(C)N(C(=O)CNC2CCCCC2)c2cc(C)ccc21	.	24.6*	-1.7	.	-5.2	0.8	20.9*	6.6
Cc1ccc(S(=O)(=O)N2CCOCC2)cc1NC(=O)CN1CCC(Cc2ccccc2)CC1	.	30.4*	-9.0	.	-37.6	-0.1	11.3	14.8
CCn1c(Sc2nc(C)nc3scc(-c4cccs4)c23)n[nH]c1=O	.	20.5*	-2.8	1.9	-2.2	-1.4	6.6	36.8*
CCC(C)[C@H](NC(=O)N1CCCCCC1)C(=O)OC (stereo not given in full)	.	.	11.8	.	-14.8	.	.	.
CCOc1ncccc1C(=O)OCc1cccc([N+](=O)[O-])c1	20.0	3.1	-12.0	.	5.0	5.0	.	.
Cc1cc2cc(C)c(NCCNC(=O)c3ccccc3)nc2cc1C	.	45.5*	-58.8	.	-53.2	-0.8	31.8*	37.3*
Cc1nc(NCc2ccccn2)c2c3c(sc2n1)CCCC3	7.1	45.8*	6.8	.	-12.8	0.5	14.9	8.9
COc1ccc(CN2C(=O)c3ccccc3C2C(=O)NC2CCC(C)CC2)c(OC)c1 (stereo not given)	.	22.6*	-1.2	.	-20.4	4.2	3.3	5.1
O=C(COc1ccccc1)N(CCc1ccccc1)c1nc(-c2ccc(F)cc2)cs1	-11.6	37.3*	-44.8	7.8	-31.6	7.7	12.9	19.4*
CN(C)S(=O)(=O)c1cc(NC(=O)COC(=O)Cc2ccc(Cl)cc2Cl)ccc1Cl	53.9	-7.5	-0.2	3.4	-12.8	2.0	.	.
CCCC(O)(CCC)C(=O)NN(C(=O)CCl)c1ccccc1	20.0	1.4	0.6	3.8	-7.5	3.5	.	.
Cc1ccc(C)n1-c1ccccc1N1CCCCC1	-78.6	56.2*	8.7	.	12.4	0.8	3.0	3.1
SMILES	Insulin prom inh	NPY Y1 blocker	NPY1 pot ag	NPY Y2 blocker	NPY-Y2 PAM-ag	RAM network inh	NPY-Y1 ant conf	NPY-Y2 antag ct
CCCCOc1cccc(OCCCC)c1C(=O)Nc1cc(C)on1	-46.0	51.3*	-55.0	11.1	-9.8	0.5	21.7*	7.8
CN(c1ccccc1)P(=O)(N(C)c1ccccc1)N(C)c1ccccc1	.	34.1*	-22.5	.	12.3	1.7	30.3*	20.1*
COc1ccc(CN2C(=O)c3ccccc3C2C(=O)NC2CCCC(C)C2C)c(OC)c1 (stereo not given)	.	35.9*	-15.7	.	-7.8	6.4	9.6	6.7
O=C(c1ccc(N2CCCCC2)c([N+](=O)[O-])c1)N1CCOCC1	-25.0	-0.7	-7.9	1.2	14.7	1.9	.	.
CCCC(=O)Nc1nnc(CCOC)s1	-43.3	3.5	0.4	4.3	-6.3	1.8	.	.
Cc1cccn2c(CNC3CCCc4ccccc43)c(C(=O)N3CCCCC3)nc12 (stereo not given)	.	24.1*	-4.9	.	-23.6	1.1	8.0	5.6
O=C(CCSCc1ccc(Cl)cc1)NCc1ccco1	-26.7	3.5	-1.2	.	-3.6	0.5	.	.
CCOC(=O)c1oc2ccccc2c1CSc1nnnn1-c1ccc(OC)cc1	14.3	6.5	-3.3	4.8	-16.5	7.4	.	.
CCc1ccc(OCC(=O)NC(=S)Nc2ccc(C(=O)O)cc2)cc1	.	.	-18.7	.	-12.8	.	.	.
CC(=O)Nc1ccccc1-c1nc2ccccc2nc1OCC(=O)c1ccc2ccccc2c1	.	20.7*	-17.1	12.9	-0.3	5.9	15.1	7.9
O=S(=O)(NCc1ccc2c(c1)OCO2)c1ccc2c(c1)oc1ccccc12	-388.2	21.5*	-29.8	8.5	-8.9	2.0	16.9	19.0*
Cc1cc(C)cc(Oc2ccc(NC(=O)C3CC=CCC3C(=O)O)cc2)c1 (stereo not given)	.	-4.2	-1.6	.	0.3	1.9	.	.
Cc1ccc(-c2csc3nc4c5ccccc5c(NCCCN(C)C)nn4c(=O)c23)cc1	-60.0	24.2*	-89.3	.	-40.5	-1.1	24.0*	26.2*
CCOc1cc(N2CCOCC2)c(OCC)cc1NCC(=O)N1CCN(Cc2ccccc2)CC1	.	.	-1.8	.	-9.1	.	.	.
Cc1ccc(C(=O)NCCc2cccc(Cl)c2)cc1[N+](=O)[O-]	-109.2	3.5	-10.9	3.4	2.6	0.4	.	.
CC1=CCC(C(=O)O)(C(=O)N/N=C/c2cccs2)C(c2ccc([N+](=O)[O-])cc2)C1 (stereo not given)	-14.3	1.8	-0.9	3.3	12.5	2.5	.	.
CN1CCN(S(=O)(=O)c2cccc(C(=O)Nc3ccccc3N3CCOCC3)c2)CC1	14.3	0.6	-1.4	.	-13.1	0.0	.	.
Cc1oc(-c2ccc(Cl)cc2)nc1CN1CCC(C(=O)N2CCN(Cc3ccccc3)CC2)CC1	.	25.3*	-59.1	16.9	-19.5	1.7	20.9*	28.7*
